In EPA's CvTdb concentration-time database:

How the values were obtained:
Rat [1] = experiment: concentration in plasma after dosing; settings: 0.25 h; dosed: Primidone; 80 mg/kg; oral; Female; F344
Rat [2] = experiment: concentration in plasma after dosing; settings: 3 h; dosed: Primidone; 130 mg/kg; oral; Male; Harlan Sprague Dawley
Mouse [3] = experiment: concentration in plasma after dosing; settings: 10 min; dosed: 2-Hydroxy-4-methoxybenzophenone; 50 mg/kg; iv; Male; B6C3F1
Mouse [4] = experiment: concentration in plasma after dosing; settings: 0.25 h; dosed: 2-Hydroxy-4-methoxybenzophenone; 50 mg/kg; iv; Male; B6C3F1
Rat [5] = experiment: concentration in plasma after dosing; settings: dosed: 2-Hydroxy-4-methoxybenzophenone, 250 mg/kg, oral, Male, F344
Mouse [6] = experiment: concentration in plasma after dosing; settings: 10 min; dosed: 2-Hydroxy-4-methoxybenzophenone; 50 mg/kg; iv; Female; B6C3F1
Rat [7] = experiment: concentration in plasma after dosing; settings: dosed: 2-Hydroxy-4-methoxybenzophenone, 100 mg/kg, oral, Female, F344
Mouse [8] = experiment: concentration in plasma after dosing; settings: 2 h; dosed: 2-Hydroxy-4-methoxybenzophenone; 250 mg/kg; oral; Male; B6C3F1
Mouse [9] = experiment: concentration in plasma after dosing; settings: dosed: 2-Hydroxy-4-methoxybenzophenone, 100 mg/kg, oral, Female, B6C3F1
Mouse [10] = experiment: concentration in plasma after dosing; settings: 2 h; dosed: 2-Hydroxy-4-methoxybenzophenone; 500 mg/kg; oral; Female; B6C3F1
human [11] = experiment: concentration in blood after dosing; negative times count back from the end of exposure; settings: dosed: trichloroethylene, inhalation
Procedure, shortened: (§1)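 Concentration-versus-time or amount-versus-time points were compiled from published in vivo toxicokinetic studies and from two structured collections. The studies were found by PubMed searching, classifier screening and manual review. Points were mostly digitised from plot screenshots with WebPlotDigitizer, otherwise copied from tables, and kept in the reported units. Dose, route, subject details and medium were curated by hand from each paper, and sampling and analytical methods follow each source and were often unreported.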

Rat [12] = experiment: concentration in plasma after dosing; settings: dosed: Methyleugenol, 37 mg/kg, iv, Female, F344
Hamster = experiment: concentration in plasma after dosing; settings: dosed: 2,4-Dichlorophenoxyacetic acid, 40 mg/kg, oral, Male, Syrian Golden
Procedure, shortened: as §1

Rat [13] = experiment: concentration in plasma after dosing; settings: 5 min; dosed: alpha-Thujone; 25 mg/kg; oral; Male; Harlan Sprague Dawley
Rat [14] = experiment: concentration in brain after dosing; settings: 1.5 h; dosed: alpha-Thujone; 50 mg/kg; oral; Female; Harlan Sprague Dawley
Rat [15] = experiment: concentration in brain after dosing; settings: 3 h; dosed: alpha-Thujone; 50 mg/kg; oral; Female; Harlan Sprague Dawley
Rat [16] = experiment: concentration in plasma after dosing; settings: 10 min; dosed: alpha-Thujone; 25 mg/kg; oral; Male; Harlan Sprague Dawley
Rat [17] = experiment: concentration in brain after dosing; settings: 2 min; dosed: alpha-Thujone; 25 mg/kg; oral; Female; Harlan Sprague Dawley
Rat [18] = experiment: concentration in plasma after dosing; settings: 0.5 h; dosed: alpha-Thujone; 25 mg/kg; oral; Male; Harlan Sprague Dawley
Rat [19] = experiment: concentration in plasma after dosing; settings: 5 min; dosed: alpha-Thujone; 50 mg/kg; oral; Female; Harlan Sprague Dawley
human [20] = experiment: concentration in blood after dosing; negative times count back from the end of exposure; settings: dosed: trichloroethylene, 100 ppm, inhalation, duration: 6 hr, female
Procedure, shortened: as §1

Rat [21] = experiment: concentration in liver after dosing; settings: 1200 h; dosed: Perfluorohexane-1-sulphonic acid – potassium salt; 16 mg/kg; oral; Male; Harlan Sprague Dawley
Rat [22] = experiment: concentration in kidney after dosing; settings: 3 h; dosed: Perfluorohexane-1-sulphonic acid – potassium salt; 16 mg/kg; oral; Female; Harlan Sprague Dawley
Rat [23] = experiment: concentration in kidney after dosing; settings: 24 h; dosed: Perfluorohexane-1-sulphonic acid – potassium salt; 16 mg/kg; oral; Female; F344
Rat [24] = experiment: concentration in plasma after dosing; settings: dosed: Pyridine, 25 mg/kg, oral, Male, F344
Rat [25] = experiment: concentration in plasma after dosing; settings: 5 min; dosed: Pyridine; 10 mg/kg; iv; Male; F344

CCC1(c2ccccc2)C(=O)NCNC1=O [Primidone]
Settings	concentration in plasma [ng/mL]
Rat [1]	25300
Rat [2]	108000

O=C(c1ccccc1)c1ccc(O)cc1O [2,4-Dihydroxybenzophenone]
Settings	concentration in plasma [ng/mL]
Mouse [3]	3210
Mouse [4]	1940
Mouse [6]	1610
Mouse [8]	338
Mouse [10]	135

Settings	concentration in plasma [ng/mL]
Mouse [9], 0.25 h	276
Mouse [9], 2 h	92.3
Mouse [9], 2.5 min	63.7
Mouse [9], 10 min	130
Rat [5], 0.5 h	888
Rat [5], 10 h	75.5
Rat [7], 0.5 h	195
Rat [7], 5 h	85.4

OCC(Cl)(Cl)Cl [trichloroethanol (free)]
human [11], 100 ppm, duration: 4 hr, person
Settings	concentration in blood [ng/mL]
0.2566 h	2040
0.515 h	2000
1.032 h	1910
1.986 h	1740
3.954 h	1400
5.921 h	1180
7.947 h	1070
9.954 h	944
11.96 h	896
13.99 h	727
15.97 h	577
18 h	459

human [11], 100 ppm, duration: 4 hr, person, during exposure
Settings	concentration in blood [ng/mL]
-5 s	2030
-3.524 h	172
-2.99 h	481
-2.021 h	1060
-0.9915 h	1570

C=CCc1ccc(OC)c(OC)c1 [Methyleugenol]
Rat [12]
Settings	concentration in plasma [ng/mL]
0.25 h	9200
1.5 h	738

O=C(O)COc1ccc(Cl)cc1Cl [2,4-Dichlorophenoxyacetic acid]
Hamster
Settings	concentration in plasma [ng/mL]
0.25 h	70500
0.5 h	36800
1 h	80100
1.5 h	14000
2 h	20500
4 h	2580
5 min	102000

CC(C)[C@]12CC(=O)[C@H](C)[C@H]1C2 [alpha-Thujone]
Settings	concentration in brain [ng/g]	concentration in plasma [ng/mL]
Rat [13]	–	570
Rat [14]	1360	–
Rat [15]	615	–
Rat [16]	–	243
Rat [17]	36.5	–
Rat [18]	–	337
Rat [19]	–	343

OCC(Cl)(Cl)Cl [trichloroethanol]
human [20]
Settings	concentration in blood [ng/mL]
0 h	4610
18 h	4180
24 h	8180
42 h	6260
48 h	11800
66 h	6560
72 h	13100
90 h	5590
96 h	9980
160 h	1570

Settings	concentration in blood [ng/mL]
human [20], -6 h, during exposure	212

concentration in blood [mg/kg], human [11], duration: 2 hr - 20 min
Settings	0 h	0.5 h	1 h	1.5 h	2 h	21 h
1348 mg	2.8	2.7	2.6	2.5	2.4	0.8
1681 mg	3	3.3	3.3	3.2	3.1	1
3907 mg	3.9	4.5	4.2	4.4	4.4	1.6

human [11]
Settings	concentration in blood
-1.833 h, 1348 mg, duration: 2 hr - 20 min, during exposure	0.8 mg/kg
-1.833 h, 1681 mg, duration: 2 hr - 20 min, during exposure	0.7 mg/kg
-1.833 h, 3907 mg, duration: 2 hr - 20 min, during exposure	1.4 mg/kg
-1 h, 1348 mg, duration: 2 hr - 20 min, during exposure	1.3 mg/kg
-1 h, 1681 mg, duration: 2 hr - 20 min, during exposure	1.9 mg/kg
-1 h, 3907 mg, duration: 2 hr - 20 min, during exposure	2.2 mg/kg
-0.5 h, 1348 mg, duration: 2 hr - 20 min, during exposure	2.2 mg/kg
-0.5 h, 1681 mg, duration: 2 hr - 20 min, during exposure	2.1 mg/kg
-0.5 h, 3907 mg, duration: 2 hr - 20 min, during exposure	3.1 mg/kg
0 h, 100 ppm, duration: 6 hr, female	4110 ng/mL
18 h, 100 ppm, duration: 6 hr, female	2420 ng/mL
24 h, 100 ppm, duration: 6 hr, female	5640 ng/mL
42 h, 100 ppm, duration: 6 hr, female	2510 ng/mL
48 h, 100 ppm, duration: 6 hr, female	5750 ng/mL
66 h, 100 ppm, duration: 6 hr, female	3180 ng/mL
72 h, 100 ppm, duration: 6 hr, female	9060 ng/mL
90 h, 100 ppm, duration: 6 hr, female	5590 ng/mL
96 h, 100 ppm, duration: 6 hr, female	9010 ng/mL

Settings	concentration in blood [ng/mL]
human [11], -6 h, 100 ppm, duration: 6 hr, female, during exposure	212

O=S(=O)([O-])C(F)(F)C(F)(F)C(F)(F)C(F)(F)C(F)(F)C(F)(F)F.[K+] [Perfluorohexane-1-sulphonic acid – potassium salt]
Settings	concentration in kidney [ng/g]	concentration in liver [ng/g]
Rat [21]	–	10900
Rat [22]	42800	–
Rat [23]	43700	–

c1ccncc1 [Pyridine]
Rat [24]
Settings	concentration in plasma [ng/mL]
4 h	15900
5 min	7460

Settings	concentration in plasma [ng/mL]
Rat [25]	8970
